From ChEMBL document CHEMBL5705897, “Characterization of WZ4003 and HTH-01-015 as selective inhibitors of the LKB1-tumour-suppressor-activated NUAK kinases” (Biochem J, 2014)
Calls of active or inactive are those of the source. The calls are words filed in the database; no cut-off is given here.

Key:
[1] = target: NUAK family SNF1-like kinase 2 (Homo sapiens) (UniProt Q9H093); assay: Inhibition of GST-tagged NUAK2 (unknown origin) expressed in HEK293 cells using ALNRTSSDSALHRRR as substrate incubated for 30 mins in presence of [gamma-32P]-ATP by Cerenkov counting method; assay type: cell-based
Procedure, shortened: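 GST–NUAK2 purified on glutathione–Sepharose from HEK-293 cells 36–48 h after transient transfection; 100 ng enzyme in 50 mM Tris/HCl pH 7.5, 0.1 mM EGTA, 10 mM magnesium acetate, 200 μM Sakamototide, 0.1 mM [γ-32P]ATP, inhibitor in DMSO; 30 min at 30 °C, stopped with 25 mM EDTA, spotted on P81, Cerenkov counted; triplicate; IC50 by non-linear regression versus DMSO control.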

[2] = target: T1, Aurora kinase A (Homo sapiens) (UniProt O14965); assay: Inhibition of recombinant human N-terminal Hi6-tagged Aurora A (2 to 403 residues) expressed in Escherichia coli 1 uM using LRRLSLGLRRLSLGLRRLSLGLRRLSLG as substrate incubated for 30 mins in presence of [gamma-33P]ATP by filter binding method
T1 sequence (whole entry): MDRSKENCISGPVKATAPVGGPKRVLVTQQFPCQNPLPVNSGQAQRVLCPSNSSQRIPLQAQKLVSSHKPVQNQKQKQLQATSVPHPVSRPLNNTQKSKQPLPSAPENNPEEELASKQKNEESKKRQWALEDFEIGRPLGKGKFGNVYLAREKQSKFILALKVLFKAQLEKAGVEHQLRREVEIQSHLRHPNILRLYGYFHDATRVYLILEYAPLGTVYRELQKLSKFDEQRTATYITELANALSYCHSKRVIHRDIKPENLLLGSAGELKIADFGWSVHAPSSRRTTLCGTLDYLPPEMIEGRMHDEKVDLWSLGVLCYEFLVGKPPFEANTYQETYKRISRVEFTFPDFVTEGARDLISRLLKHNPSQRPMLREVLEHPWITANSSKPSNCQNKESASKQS
Procedure, shortened: (§1)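 Screened at the International Centre for Protein Kinase Profiling against a 140-kinase panel, with inhibitor at 0.1 or 1 μM; activity expressed as percentage of DMSO control reactions, mean of triplicate reactions.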

[3] = target: Aurora kinase B (Homo sapiens) (UniProt Q96GD4); assay: Inhibition of recombinant human N-terminal His6-tagged Aurora B (1 to 344 residues) expressed in Escherichia coli at 1 uM using LRRLSLGLRRLSLGLRRLSLGLRRLSLG as substrate incubated for 30 mins in presence of [gamma-33P]ATP by filter binding method; procedure, shortened: as §1
[4] = target: Tyrosine-protein kinase ABL1 (Homo sapiens) (UniProt P00519); assay: Inhibition of recombinant human N-terminal GST-tagged ABL (118 to 535 residues) expressed in Escherichia coli co-expressed with His-tagged YopH at 1 uM using EAIYAAPFAKKK as substrate incubated for 30 mins in presence of [gamma-33P]ATP by filter binding method
Procedure, shortened: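 Run within a 140-kinase specificity panel at the International Centre for Protein Kinase Profiling. Compounds were dissolved in DMSO and tested in vitro at 0.1 or 1 μM. Activity is expressed as percentage of kinase activity in DMSO control reactions, as the mean ± S.D. of triplicate reactions.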

[5] = target: Tyrosine-protein kinase JAK2 (Homo sapiens) (UniProt O60674); assay: Inhibition of JAK2 (unknown origin) activity at 1 uM relative to control; procedure, shortened: as §1
[6] = target: T2, NUAK family SNF1-like kinase 1 (Homo sapiens) (UniProt O60285); assay: Inhibition of NUAK1 in HEK293 cells assessed as reduction in MYPT1 phosphorylation at Ser445 residue at 0.1 to 10 uM incubated for 16 hrs by immunoblot analysis; assay type: cell-based; details: dose 0.1-10 µM
T2 sequence (whole entry): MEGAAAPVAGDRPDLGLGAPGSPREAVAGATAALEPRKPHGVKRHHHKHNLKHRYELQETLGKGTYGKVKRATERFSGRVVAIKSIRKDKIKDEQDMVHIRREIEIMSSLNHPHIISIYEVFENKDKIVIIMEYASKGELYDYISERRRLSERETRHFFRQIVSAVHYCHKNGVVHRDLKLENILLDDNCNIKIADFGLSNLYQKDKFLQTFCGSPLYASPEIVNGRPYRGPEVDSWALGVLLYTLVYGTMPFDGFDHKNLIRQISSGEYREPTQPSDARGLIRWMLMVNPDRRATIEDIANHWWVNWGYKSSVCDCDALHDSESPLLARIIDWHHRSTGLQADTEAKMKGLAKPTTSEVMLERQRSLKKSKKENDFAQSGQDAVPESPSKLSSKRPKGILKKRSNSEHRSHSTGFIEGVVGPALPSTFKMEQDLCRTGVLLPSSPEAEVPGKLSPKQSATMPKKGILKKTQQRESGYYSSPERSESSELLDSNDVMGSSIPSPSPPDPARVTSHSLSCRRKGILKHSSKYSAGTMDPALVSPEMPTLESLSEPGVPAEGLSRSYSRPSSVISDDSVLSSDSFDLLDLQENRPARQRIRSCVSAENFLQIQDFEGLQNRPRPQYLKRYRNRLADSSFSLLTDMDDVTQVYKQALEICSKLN
Procedure, shortened: (§2)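 HEK-293 cells exposed to inhibitor or DMSO for 16 h; medium replaced by EDTA-PBS dissociation buffer with the same inhibitor concentration to induce detachment (gentle tapping, 70 g, 3 min); cells lysed at once; MYPT1 immunoprecipitated from 0.5 mg lysate, blotted for p-Ser445 and total MYPT1; repeated three times.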

[7] = target: Serine/threonine-protein kinase MARK1 (Homo sapiens) (UniProt Q9P0L2); assay: Inhibition of recombinant human N-terminal His6-tagged MARK1 (2 to 795 residues) expressed in baculovirus infected Sf21 cells at 1 uM using KKKVSRSGLYRSPSMPENLNRPR as substrate incubated for 30 mins in presence of [gamma-33P]ATP by filter binding method; procedure, shortened: as §1
[8] = target: MAP/microtubule affinity-regulating kinase 3 (Homo sapiens) (UniProt P27448); assay: Inhibition of recombinant human N-terminal His6-tagged MARK3 (2 to 729 residues) expressed in baculovirus infected Sf21 cells at 1 uM using CHKtide as substrate incubated for 30 mins in presence of [gamma-33P]ATP by filter binding method; procedure, shortened: as §1
[9] = target: Serine/threonine-protein kinase BRSK1 (Homo sapiens) (UniProt Q8TDC3); assay: Inhibition of recombinant human N-terminal His6-tagged BRSK1 (2 to 778 residues) expressed in baculovirus infected Sf21 cells at 1 uM using KKLNRTLSFAEPG as substrate incubated for 30 mins in presence of [gamma-33P]ATP by filter binding method; procedure, shortened: as §1
[10] = target: AMPK alpha1/beta2/gamma1 (Homo sapiens) (UniProt O43741+P54619+Q13131); assay: Inhibition of recombinant N-terminal His6-tagged human AMPKalpha1 (11 to 559 residues)/AMPKbeta2 (1 to 272 residues)/AMPKgamma1 (1 to 331 residues) expressed in baculovirus infected Sf21 cells at 1 uM using SAMS as substrate incubated for 30 mins in presence of [gamma-33P]ATP by filter binding method; procedure, shortened: as §1
[11] = target: High affinity nerve growth factor receptor (Homo sapiens) (UniProt P04629); assay: Inhibition of recombinant human N-terminal His6-tagged TrkA (441 to 760 residues) expressed in baculovirus infected Sf21 cells assessed as remaining activity at 1 uM using Poly(Glu,Tyr) as substrate incubated for 30 mins in presence of [gamma-33P]ATP by filter binding method relative to control; procedure, shortened: as §1
[12] = target: T2, NUAK family SNF1-like kinase 1 (Homo sapiens); assay: Inhibition of NUAK1 in HEK293 cells assessed as reduction in MYPT1 phosphorylation at Ser445 residue at 10 uM incubated for 16 hrs by immunoblot analysis; assay type: cell-based; procedure, shortened: as §2
[13] = target: T2, NUAK family SNF1-like kinase 1 (Homo sapiens); assay: Inhibition of NUAK1 (unknown origin) expressed in HEK293 cells assessed as reduction in MYPT1 phosphorylation at Ser445 residue at 30 uM incubated for 16 hrs by immunoblot analysis; assay type: cell-based
Procedure, shortened: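 HEK-293 Flp/In T-Rex cells stably expressing HA–NUAK1 or HA–NUAK1[A195T] (doxycycline 0.1 μg/ml, 16–24 h to induce) treated with inhibitor 16 h, then detached in EDTA-PBS dissociation buffer containing the same inhibitor concentration, tapped and spun 70 g 3 min; lysed, endogenous MYPT1 immunoprecipitated from 0.5 mg lysate and immunoblotted for p-Ser445 and total MYPT1; three separate experiments.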

MEF [14] = assay: Inhibition of cell migration in NUAK1+/+ MEF cells at 10 uM pre incubated for 1 hr followed by overnight incubation and measured after 15 to 20 hrs by microscopic based wound healing assay; assay type: functional; details: Mus musculus
Procedure, shortened: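 Wound healing: equal MEF numbers loaded into both chambers of inserts with a 500 μm gap, inhibitor (10 μM) added 1 h before; after overnight at 37 °C, 5% CO2 insert removed and gap closure filmed by time-lapse microscopy every 2 min over 15–20 h; triplicate.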

U2OS [15] = assay: Antiproliferative activity against human U2OS cells assessed as reduction in cell viability at 10 uM after 5 days by CellTiter 96 non-radioactive cell proliferation assay; assay type: functional, cell-based; details: time 5.0 day
Procedure, shortened: (§3)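 Colorimetric CellTiter 96 AQueous proliferation assay in 96-well format; 2000 cells/well seeded for U2OS, 3000 cells/well for MEFs; grown 5 days with or without 10 μM inhibitor; run in triplicate. Inhibitors dissolved in DMSO, final DMSO in medium ≤1%. MEFs cultured in DMEM/10% FBS, glutamine, non-essential amino acids, sodium pyruvate.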

[16] = target: T2, NUAK family SNF1-like kinase 1 (Homo sapiens); assay: Inhibition of NUAK1 in human U2OS cells assessed as reduction in MYPT1 phosphorylation at Ser445 residues at 10 uM after 16 hrs by immunoblot analysis; assay type: cell-based
Procedure, shortened: (§4)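 U2OS cells or NUAK1+/+ MEFs treated with or without 10 μM inhibitor for 16 h, then 20 min in EDTA-PBS dissociation buffer with 10 μM inhibitor or DMSO; detached by tapping and 70 g 3 min spin, lysed immediately and immunoblotted for MYPT1 p-Ser445; three separate experiments.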

MEF [17] = assay: Antiproliferative activity against NUAK1+/+ MEF cells assessed as reduction in cell viability at 10 uM after 5 days by CellTiter 96 non-radioactive cell proliferation assay; assay type: functional, cell-based; details: Mus musculus, time 5.0 day; procedure, shortened: as §3
MEF [18] = assay: Inhibition of NUAK1 in NUAK1+/+ MEF cells assessed as reduction in MYPT1 phosphorylation at Ser445 residues at 10 uM after 16 hrs by immunoblot analysis; assay type: cell-based; details: Mus musculus; procedure, shortened: as §4
U2OS [19] = assay: Inhibition of cell invasion in human U2OS cells at 10 uM incubated for 16 hrs by matrigel based transwell assay; assay type: functional
Procedure, shortened: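 Growth-factor-reduced Matrigel Transwell invasion: U2OS cells serum-deprived 2 h, detached, 2.5×10^5 cells in DMEM/1% BSA added to upper chambers in triplicate, DMEM/10% FBS as chemoattractant below; 16 h at 37 °C, 5% CO2 with or without 10 μM inhibitor in both compartments; cells on lower filter face fixed, stained, imaged ×10 and counted; mean ± S.D.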

Chain of NUAK family SNF1-like kinase 2 (Homo sapiens) (Q9H093 whole entry): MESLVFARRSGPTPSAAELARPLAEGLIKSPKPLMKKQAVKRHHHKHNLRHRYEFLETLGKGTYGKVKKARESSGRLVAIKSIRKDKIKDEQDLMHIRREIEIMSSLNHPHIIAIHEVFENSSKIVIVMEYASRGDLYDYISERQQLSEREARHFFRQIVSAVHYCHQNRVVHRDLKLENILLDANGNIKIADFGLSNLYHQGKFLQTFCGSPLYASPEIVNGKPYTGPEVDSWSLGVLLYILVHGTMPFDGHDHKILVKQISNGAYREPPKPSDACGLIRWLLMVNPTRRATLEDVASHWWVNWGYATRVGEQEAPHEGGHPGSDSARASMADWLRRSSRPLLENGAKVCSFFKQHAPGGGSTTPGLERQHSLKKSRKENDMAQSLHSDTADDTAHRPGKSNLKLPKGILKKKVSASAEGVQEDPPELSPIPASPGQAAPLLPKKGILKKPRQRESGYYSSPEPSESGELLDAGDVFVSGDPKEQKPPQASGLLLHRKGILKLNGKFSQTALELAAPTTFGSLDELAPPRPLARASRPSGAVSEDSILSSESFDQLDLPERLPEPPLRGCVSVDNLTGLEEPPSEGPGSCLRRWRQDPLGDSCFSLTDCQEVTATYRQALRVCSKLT
Chain of Tyrosine-protein kinase ABL1 (Homo sapiens) (P00519 whole entry, the tested form may be a part): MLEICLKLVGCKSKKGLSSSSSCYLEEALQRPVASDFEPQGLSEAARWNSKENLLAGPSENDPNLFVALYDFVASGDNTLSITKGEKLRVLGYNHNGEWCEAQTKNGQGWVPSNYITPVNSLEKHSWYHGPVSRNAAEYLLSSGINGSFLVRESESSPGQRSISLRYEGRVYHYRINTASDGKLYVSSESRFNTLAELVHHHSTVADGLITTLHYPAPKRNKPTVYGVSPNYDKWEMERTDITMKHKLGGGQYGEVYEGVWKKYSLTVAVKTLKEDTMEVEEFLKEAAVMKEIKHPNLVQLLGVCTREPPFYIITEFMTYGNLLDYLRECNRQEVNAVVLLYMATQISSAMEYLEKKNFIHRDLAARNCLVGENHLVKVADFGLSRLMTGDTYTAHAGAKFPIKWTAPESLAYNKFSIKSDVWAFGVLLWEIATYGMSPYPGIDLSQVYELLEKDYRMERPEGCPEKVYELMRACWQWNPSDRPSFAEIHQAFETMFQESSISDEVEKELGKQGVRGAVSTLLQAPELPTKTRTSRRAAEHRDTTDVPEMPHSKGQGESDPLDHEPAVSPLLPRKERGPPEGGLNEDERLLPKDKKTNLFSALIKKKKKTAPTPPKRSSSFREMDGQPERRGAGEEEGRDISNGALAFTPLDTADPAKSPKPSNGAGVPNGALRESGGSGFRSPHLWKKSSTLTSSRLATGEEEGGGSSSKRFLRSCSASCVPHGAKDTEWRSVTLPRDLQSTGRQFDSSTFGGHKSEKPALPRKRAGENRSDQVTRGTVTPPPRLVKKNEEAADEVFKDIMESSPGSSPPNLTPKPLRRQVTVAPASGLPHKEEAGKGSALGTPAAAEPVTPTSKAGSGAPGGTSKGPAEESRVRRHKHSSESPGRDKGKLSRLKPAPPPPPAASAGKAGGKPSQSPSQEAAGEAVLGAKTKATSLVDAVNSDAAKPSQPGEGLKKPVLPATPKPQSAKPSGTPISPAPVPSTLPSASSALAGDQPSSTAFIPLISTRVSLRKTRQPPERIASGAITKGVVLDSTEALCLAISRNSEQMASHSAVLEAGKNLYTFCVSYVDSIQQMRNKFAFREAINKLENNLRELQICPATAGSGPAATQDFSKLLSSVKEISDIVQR
Chain of Aurora kinase B (Homo sapiens) (Q96GD4 whole entry, the tested form may be a part): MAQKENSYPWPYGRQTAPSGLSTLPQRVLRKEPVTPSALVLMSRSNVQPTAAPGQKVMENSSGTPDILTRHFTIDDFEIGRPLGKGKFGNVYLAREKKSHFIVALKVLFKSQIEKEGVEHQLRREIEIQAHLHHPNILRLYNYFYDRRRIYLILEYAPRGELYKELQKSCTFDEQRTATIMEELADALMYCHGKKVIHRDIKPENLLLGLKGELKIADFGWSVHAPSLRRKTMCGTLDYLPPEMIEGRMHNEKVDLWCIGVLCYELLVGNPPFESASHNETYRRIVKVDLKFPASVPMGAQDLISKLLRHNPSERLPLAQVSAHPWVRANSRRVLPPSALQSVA
Chain of Tyrosine-protein kinase JAK2 (Homo sapiens) (O60674 whole entry): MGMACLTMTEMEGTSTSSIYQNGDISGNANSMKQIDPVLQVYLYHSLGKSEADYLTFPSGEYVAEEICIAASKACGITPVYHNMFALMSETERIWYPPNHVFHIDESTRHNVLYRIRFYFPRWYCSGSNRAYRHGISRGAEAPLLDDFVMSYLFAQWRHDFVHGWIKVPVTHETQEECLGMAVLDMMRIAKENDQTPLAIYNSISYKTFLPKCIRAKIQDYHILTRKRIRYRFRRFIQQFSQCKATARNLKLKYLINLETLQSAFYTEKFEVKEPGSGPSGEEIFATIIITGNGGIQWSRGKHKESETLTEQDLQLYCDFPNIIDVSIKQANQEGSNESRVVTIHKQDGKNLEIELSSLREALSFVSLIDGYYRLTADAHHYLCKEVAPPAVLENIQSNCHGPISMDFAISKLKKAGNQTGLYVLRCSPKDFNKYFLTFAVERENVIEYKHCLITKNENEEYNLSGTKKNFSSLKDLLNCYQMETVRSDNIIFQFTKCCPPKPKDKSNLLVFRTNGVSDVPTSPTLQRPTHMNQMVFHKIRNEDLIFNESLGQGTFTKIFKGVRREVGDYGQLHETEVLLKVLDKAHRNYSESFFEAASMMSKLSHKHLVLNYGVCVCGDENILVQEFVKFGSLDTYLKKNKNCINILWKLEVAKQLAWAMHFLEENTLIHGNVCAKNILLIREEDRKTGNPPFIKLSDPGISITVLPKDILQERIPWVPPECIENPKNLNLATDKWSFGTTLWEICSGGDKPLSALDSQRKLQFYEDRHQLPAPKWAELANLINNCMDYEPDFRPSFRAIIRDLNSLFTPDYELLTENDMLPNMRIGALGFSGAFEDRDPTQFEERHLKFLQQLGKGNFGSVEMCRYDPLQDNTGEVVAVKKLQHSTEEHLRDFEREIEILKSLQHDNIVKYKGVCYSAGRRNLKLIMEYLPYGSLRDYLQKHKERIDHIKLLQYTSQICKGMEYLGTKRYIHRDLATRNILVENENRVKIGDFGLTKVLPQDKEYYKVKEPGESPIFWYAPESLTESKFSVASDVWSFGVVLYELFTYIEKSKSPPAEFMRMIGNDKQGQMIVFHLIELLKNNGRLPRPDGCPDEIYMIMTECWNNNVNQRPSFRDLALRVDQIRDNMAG
Chain of Serine/threonine-protein kinase MARK1 (Homo sapiens) (Q9P0L2 whole entry, looked up, the tested form may be a part): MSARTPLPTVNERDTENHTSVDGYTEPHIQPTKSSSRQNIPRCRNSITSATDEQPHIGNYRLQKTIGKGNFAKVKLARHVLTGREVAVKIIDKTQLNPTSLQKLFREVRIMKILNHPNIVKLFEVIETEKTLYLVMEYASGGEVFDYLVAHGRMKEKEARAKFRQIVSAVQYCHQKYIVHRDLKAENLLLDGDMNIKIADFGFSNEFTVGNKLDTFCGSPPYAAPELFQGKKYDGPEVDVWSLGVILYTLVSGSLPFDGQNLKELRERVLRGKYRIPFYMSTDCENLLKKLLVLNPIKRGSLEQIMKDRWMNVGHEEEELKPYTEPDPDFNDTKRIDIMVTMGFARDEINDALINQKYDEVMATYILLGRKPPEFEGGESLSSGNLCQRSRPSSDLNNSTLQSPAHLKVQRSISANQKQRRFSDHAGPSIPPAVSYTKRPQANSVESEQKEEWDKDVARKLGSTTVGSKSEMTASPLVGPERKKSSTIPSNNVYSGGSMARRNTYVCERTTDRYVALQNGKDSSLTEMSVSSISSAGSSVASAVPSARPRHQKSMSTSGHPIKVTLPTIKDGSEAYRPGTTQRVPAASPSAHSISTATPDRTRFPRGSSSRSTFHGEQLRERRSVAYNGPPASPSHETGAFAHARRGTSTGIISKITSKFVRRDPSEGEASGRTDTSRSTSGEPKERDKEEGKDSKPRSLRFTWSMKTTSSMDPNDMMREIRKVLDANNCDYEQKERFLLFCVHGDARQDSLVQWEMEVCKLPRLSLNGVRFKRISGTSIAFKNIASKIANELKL
Chain of High affinity nerve growth factor receptor (Homo sapiens) (P04629 33-796 limits assumed): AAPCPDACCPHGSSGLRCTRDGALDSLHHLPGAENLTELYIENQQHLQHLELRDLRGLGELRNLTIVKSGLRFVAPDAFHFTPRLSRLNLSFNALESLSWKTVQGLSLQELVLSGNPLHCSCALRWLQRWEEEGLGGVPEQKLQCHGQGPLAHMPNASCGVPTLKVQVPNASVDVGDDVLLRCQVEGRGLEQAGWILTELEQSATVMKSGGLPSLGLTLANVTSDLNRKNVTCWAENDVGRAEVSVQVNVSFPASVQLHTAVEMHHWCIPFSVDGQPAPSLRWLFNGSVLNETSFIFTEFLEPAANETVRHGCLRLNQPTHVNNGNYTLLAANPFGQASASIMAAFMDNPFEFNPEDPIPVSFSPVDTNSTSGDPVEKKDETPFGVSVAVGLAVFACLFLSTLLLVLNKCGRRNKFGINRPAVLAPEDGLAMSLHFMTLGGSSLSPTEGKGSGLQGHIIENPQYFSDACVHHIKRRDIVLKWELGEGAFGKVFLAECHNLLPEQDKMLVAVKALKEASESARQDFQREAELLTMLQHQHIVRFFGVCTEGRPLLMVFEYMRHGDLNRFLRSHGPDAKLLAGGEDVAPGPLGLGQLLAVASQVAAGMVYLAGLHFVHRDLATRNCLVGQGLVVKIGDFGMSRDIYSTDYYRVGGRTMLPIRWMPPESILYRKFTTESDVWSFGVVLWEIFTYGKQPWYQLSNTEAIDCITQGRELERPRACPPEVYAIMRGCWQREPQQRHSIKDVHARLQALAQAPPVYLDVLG

Compound | inhibition [1] | inhibition [2] | inhibition [3] | inhibition [4] | inhibition [5] | inhibition [6] | inhibition [7] | inhibition [8] | inhibition [9] | inhibition [10] | Activity [11] [%] | inhibition [12] | inhibition [13] | inhibition (MEF [14]) | inhibition (U2OS [15]) | inhibition [16] | inhibition (MEF [17]) | inhibition (MEF [18]) | inhibition (U2OS [19])
CN1C(=O)c2cc3ccccc3cc2N(C)c2nc(Nc3cnn(C4CCNCC4)c3)ncc21 | inactive | Active | Active | Active | Active | Active | – | – | – | – | – | – | – | – | – | – | – | – | –
CN1C(=O)c2ccccc2N(C)c2nc(Nc3cnn(C4CCNCC4)c3)ncc21 | inactive | Active | Active | Active | Active | Active | Active | Active | Active | Active | – | – | – | – | – | – | – | – | –
Cc1nc(Nc2cnn(C3CCNCC3)c2)nc2c1N(C)C(=O)c1cc3ccccc3cc1N2C | – | – | – | – | – | – | – | – | – | – | 82 | Active | Active | Active | Active | Active | Active | Active | Active
